Results on 96 compounds are retold here after ChEMBL document CHEMBL4513216, “Probing the Open Global Health Chemical Diversity Library for Multistage-Active Starting Points for Next-Generation Antimalarials” (ACS Infect Dis, 2020).

This data set can be described thus: Toxicity liver stage against HepG2, at 10uM. In kind it is cell-based. The conditions noted are these: human, HepG2-A16-CD81EGFP cells; read-out: INHIBITION
Also on record: test concentration 10 uM, cell line HepG2-A16-CD81EGFP. The gist of the method: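 Uninfected HepG2-A16-CD81EGFP cells, 3 × 10^3 per well, 1536-well, plated on prespotted compound at 10 μM final, parasite-free screening media added to match infected plates; puromycin 10 μM positive, DMSO 0.5% negative; run in parallel with 48 h PbLuc assay at 37 °C, 5% CO2; viability by CellTiter-Glo luminescence, normalized to controls.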
As for `Cn1cc(CN2CCOC(Cc3cccc(F)c3)C2)cn1` (stereo unspecified), the cytotoxicity at 10 µM is -2.62%.

For the compound `Cc1nc(N2CCN(C)CC2)ncc1C(=O)N1CCCCC1`, the cytotoxicity at 10 µM was 0.305%.

For the compound `COC(=O)CC1c2cccnc2C(=O)N1Cc1ccccc1` (stereo unspecified), the cytotoxicity at 10 µM came to 1.19%.

With `O=C(NCCc1c[nH]cn1)c1ccc2c(c1)C(=O)N(C1CCCC1)C2=O`, the cytotoxicity at 10 µM was -6.09%.

`CSCCC(Nc1nc(C)cc(C)n1)C(=O)NC1CCCC1` (stereo unspecified): the cytotoxicity at 10 µM is -4.87%.

For `COc1nn(C)cc1C(=O)NCC1(O)CCc2ccccc2C1` (stereo unspecified), the cytotoxicity at 10 µM is -6.98%.

Regarding `Cc1cc(C(O)CCNS(=O)(=O)c2ccc(Cl)s2)c(C)o1` (stereo unspecified), the cytotoxicity at 10 µM was -3.95%.

Take `Cc1cccc(CN2CC3(CCNCC3)OCC2=O)n1`: the cytotoxicity at 10 µM is -21.7%.

Consider `CC(C)(C)CC(=O)N1CC[C@@H]2[C@H](CC1)N(S(C)(=O)=O)CCS2(=O)=O`, for which the cytotoxicity at 10 µM is -8.68%.

Regarding `CC(=O)N1CCN(c2ncnc3cc4c(cc23)OCCO4)CC1`, the cytotoxicity at 10 µM amounted to 13.4%.

In the case of `CCN1CCN(c2nsc(-c3cccnc3)c2C#N)CC1`, the cytotoxicity at 10 µM was -4.2%.

`CCn1nc(C)c2nc(C(C)C)nc(NCc3ccccn3)c21`: the cytotoxicity at 10 µM came out at 7.09%.

For `CN(Cc1cnn(C)c1)C(=O)c1cc(C(F)(F)F)n(C)n1`, the cytotoxicity at 10 µM came to 8.52%.

In the case of `CCn1cc(S(=O)(=O)NC2CCCC2)cn1`, the cytotoxicity at 10 µM was -7.31%.

In the case of `CC1(C(=O)N2CCN(c3cnccn3)CC2)CNCCO1` (stereo unspecified), the cytotoxicity at 10 µM was 6.99%.

As for `Cc1ccc(C(=O)N2CCCCC2c2[nH]ncc2S(C)(=O)=O)s1` (stereo unspecified), the cytotoxicity at 10 µM was -11.4%.

For the compound `CCc1nccn1-c1cccc(C2CCCN2S(=O)(=O)N(C)C)n1` (stereo unspecified), the cytotoxicity at 10 µM is -9.85%.

`CS(=O)(=O)c1ccc(NC(=O)NC2(c3ccccc3)CCC2)cc1`: the cytotoxicity at 10 µM was determined as 5.64%.

As to `Cc1n[nH]c(C2CN(CCNC3CCCCC3)CCO2)n1` (stereo unspecified), the cytotoxicity at 10 µM was -8.29%.

For the compound `CC(OCC1CC1)C(=O)Nc1cccc(C(=O)Nc2ccccn2)c1` (stereo unspecified), the cytotoxicity at 10 µM came to 2.56%.

As for `CC1CN(CC(=O)NCc2ccc(F)cc2)CCN1c1nccs1` (stereo unspecified), the cytotoxicity at 10 µM was -1.22%.

As for `Cc1ccc(F)c2c1CCCN2C(=O)Cc1c(C)nn(C)c1C`, the cytotoxicity at 10 µM came out at 13.6%.

With `CC(C)Cc1noc(CNc2cc3c(cc2Cl)OCCCO3)n1`, the cytotoxicity at 10 µM amounted to 6.48%.

Regarding `O=C(CC1CCN(CCN2CCCCC2)CC1)N1CCOCC1`, the cytotoxicity at 10 µM is -3.91%.

`O=C(NCC1CCOC1)c1cc(-c2ccc(F)cc2)[nH]n1` (stereo unspecified): the cytotoxicity at 10 µM is -6.96%.

As for `CC(C)c1noc(C(C)N2CCC(c3nc4ccccc4[nH]3)CC2)n1` (stereo unspecified), the cytotoxicity at 10 µM is -3.17%.

As for `O=C1OCCCN1Cc1nc(-c2ccncc2)no1`, the cytotoxicity at 10 µM is 6.77%.

Turning to `CCc1nnc(C(C)N2CCCN(C(=O)OCC(C)C)CC2)o1` (stereo unspecified), the cytotoxicity at 10 µM is 4.96%.

As for `NC(=O)c1cnn2c1NCC(CNCC1(c3ccccc3)CCCC1)C2` (stereo unspecified), the cytotoxicity at 10 µM was -7.38%.

Consider `CCC(NCCn1cccn1)C(=O)Nc1cc(C)on1` (stereo unspecified), for which the cytotoxicity at 10 µM was 13.4%.

With `CC(C)c1ccc(/C=C/CC(=O)NC2CCN(C(N)=O)C2)cc1` (stereo unspecified), the cytotoxicity at 10 µM turned out to be 0.838%.

For the compound `c1ccc(C2(CNCc3cnc(N4CCOCC4)nc3)CC2)cc1`, the cytotoxicity at 10 µM is -0.813%.

For `O=C(CN1CSCC1=O)NCC1CCN(c2ccccc2)C1` (stereo unspecified), the cytotoxicity at 10 µM turned out to be 1.19%.

Turning to `COc1cc(NC(=O)NC2CC2)ccc1N1CCOC1=O`, the cytotoxicity at 10 µM was -6.44%.

Turning to `COc1ccc2[nH]cc(C3CCN(CCC(N)=O)CC3)c2c1`, the cytotoxicity at 10 µM was -1.22%.

Take `Cc1nc(CN2CCC(CNC(=O)C3(C)CCCC3)CC2)oc1C`: the cytotoxicity at 10 µM was 7.66%.

In the case of `CNC(=O)COc1nc(C(C)(C)C)no1`, the cytotoxicity at 10 µM is -0.425%.

For `CC(C)CNC(=O)Cn1cc(C(N)=O)c(-c2ccccc2)n1`, the cytotoxicity at 10 µM is -6.98%.

As for `CC1CCCN(C(=O)NCC(F)F)C1` (stereo unspecified), the cytotoxicity at 10 µM worked out at 13.6%.

Regarding `c1cnn(CC2CN(CCCOc3ccc4c(c3)OCO4)CCO2)c1` (stereo unspecified), the cytotoxicity at 10 µM was 0.568%.

As to `Cn1c(=O)oc2cc(Nc3nccnc3C#N)ccc21`, the cytotoxicity at 10 µM was 2.14%.

Turning to `CC(C)N(Cc1ccc(Cl)c(Cl)c1)C(=O)CCn1cncn1`, the cytotoxicity at 10 µM came to 6.63%.

As to `Cc1ccc(CNC(=O)CCN2CCN(c3ccccn3)CC2)n1C`, the cytotoxicity at 10 µM was determined as 19.8%.

On to `Cn1cnc2c1CCN(C(C(=O)N1CCCCC1)c1ccccc1)C2` (stereo unspecified), for which the cytotoxicity at 10 µM was -5.34%.

Consider `O=C(COCC1CC1)Nc1ncccc1O`, for which the cytotoxicity at 10 µM came out at 11%.

As to `CC(C)c1noc(CCNC(=O)N2CCC(O)(C(F)(F)F)C2)n1` (stereo unspecified), the cytotoxicity at 10 µM was 9.74%.

Take `N#Cc1cnn(CCN2CCOC(CNc3cccnn3)C2)c1` (stereo unspecified): the cytotoxicity at 10 µM is -3.85%.

As to `CC(C)c1nn(C)c(N(C)C)c1CNC1CCC(O)CC1` (stereo unspecified), the cytotoxicity at 10 µM is 1.63%.

On to `O=C(NC1(C(=O)NC2CCCC2)CCCC1)c1ccc2[nH]ncc2c1`, for which the cytotoxicity at 10 µM worked out at 4.73%.

`CNc1cc2c(nn1)CCN(C(=O)c1ccccc1-n1cccn1)C2`: the cytotoxicity at 10 µM was found to be 1.91%.

Turning to `CCc1nncn1CCNC(=O)Nc1ccc(OC)c(C)c1`, the cytotoxicity at 10 µM is 9.89%.

As to `NS(=O)(=O)CCNC(=O)c1nnn(-c2ccc(F)cc2)c1C1CC1`, the cytotoxicity at 10 µM was -14.3%.

In the case of `COc1ccc(C(CO)NC(=O)Nc2cccc(C#N)c2)cc1` (stereo unspecified), the cytotoxicity at 10 µM was -17.9%.

Consider `O=C(NCC(O)c1ccc(F)c(F)c1)c1cccnc1O` (stereo unspecified), for which the cytotoxicity at 10 µM is -13.6%.

With `CCc1ncncc1C(=O)NCCN1CCC(C)CC1`, the cytotoxicity at 10 µM was -15.6%.

In the case of `CCN1Cc2ccccc2CC2(CCN(CC3CCC3)CC2)C1=O`, the cytotoxicity at 10 µM came to 4.15%.

For the compound `Cc1cc(C(=O)NC2CCc3c(ccc(=O)n3CC3CC3)C2)no1` (stereo unspecified), the cytotoxicity at 10 µM was 2.62%.

On to `CCc1cnc(N2C[C@@H]3[C@@H](C(=O)N(C)C)CCS(=O)(=O)[C@@H]3C2)nc1`, for which the cytotoxicity at 10 µM is -108%.

Take `COc1ccc2[nH]cc(-c3ccnc(N4CCC(C)CC4)n3)c2c1`: the cytotoxicity at 10 µM was -7.3%.

As for `CC[C@H](C)[C@H](N)C(=O)Nc1nc(-c2cnc(N3CCOCC3)nc2)cs1`, the cytotoxicity at 10 µM was -8.72%.

For `O=C(O)c1ccc(C2CCCN(C(=O)c3ccc[nH]3)C2)cc1` (stereo unspecified), the cytotoxicity at 10 µM was -10.5%.

Regarding `Cc1ncccc1Oc1ncnc(N2CCCC(O)(CO)CC2)c1C` (stereo unspecified), the cytotoxicity at 10 µM was 4.3%.

As for `CCCOC1CCCN(C(=O)Cn2cccc(C(F)(F)F)c2=O)C1` (stereo unspecified), the cytotoxicity at 10 µM is -0.912%.

For `CCNc1ncc(C(=O)N2CCc3c(nc(C)nc3N(C)C)C2)cn1`, the cytotoxicity at 10 µM is -3.28%.

For the compound `O=C(c1ccncc1F)N1CCCC(c2nccn2CC2CCC2)C1` (stereo unspecified), the cytotoxicity at 10 µM came out at 5.94%.

With `Cc1cc(NCc2nnc3n2CCC3)n2nc(C)c(C)c2n1`, the cytotoxicity at 10 µM came to 1.16%.

Regarding `O=C1CC2(CCN(CCCO)CC2)CN1Cc1ccc(F)c(F)c1`, the cytotoxicity at 10 µM was -7.73%.

As to `COCCN(Cc1cnn(C)c1)C(=O)C1CCN(C2CCCCC2)CC1`, the cytotoxicity at 10 µM amounted to 12.6%.

In the case of `CCCC(=O)Nc1ccc(CC(=O)N(CC)CC2CCCCO2)cc1` (stereo unspecified), the cytotoxicity at 10 µM was -9.24%.

Take `CCN(CC)Cc1cc(C(=O)N2CC[C@@]3(O)CCCC[C@H]3C2)c(C)o1`: the cytotoxicity at 10 µM was 2.93%.

For `O=C(CCc1cccs1)N1CCc2[nH]nc(COc3ccccc3)c2C1`, the cytotoxicity at 10 µM turned out to be 0.621%.

`CCc1nnc(CN(C)c2cc(C)nc3c(C)c(C)nn23)o1`: the cytotoxicity at 10 µM was determined as 0.126%.

As to `Cc1cncc(C(=O)N2CCNCC2C(=O)Nc2ccc(C)nc2)c1` (stereo unspecified), the cytotoxicity at 10 µM is -5.19%.

Turning to `COCCc1ncc(CN2CCCC(C(=O)c3ccccc3)C2)cn1` (stereo unspecified), the cytotoxicity at 10 µM was -1.38%.

Consider `C=C(C)COc1ccccc1CNC(CC)c1ccnn1C` (stereo unspecified), for which the cytotoxicity at 10 µM is -4.7%.

Consider `Clc1ccc(CN2CCC(C3CCN(Cc4cccnc4)CC3)C2)cc1` (stereo unspecified), for which the cytotoxicity at 10 µM turned out to be 11.3%.

As to `Cc1ccc(C(=O)N2CCC3(CCC(=O)N(CC(N)=O)C3)CC2)cc1`, the cytotoxicity at 10 µM is -0.527%.

As for `CCCc1nc(N2CC[C@@H](c3ccc4ccccc4c3)[C@H](O)C2)no1`, the cytotoxicity at 10 µM was -0.471%.

For `CC(=O)c1cc(CN2C[C@@H](C(=O)O)[C@H](c3cccnc3)C2)cs1`, the cytotoxicity at 10 µM came to 4.11%.

With `CCC(C(=O)NCc1cc(N2CCOCC2)ncn1)n1cccn1` (stereo unspecified), the cytotoxicity at 10 µM came to 1.44%.

Take `CN(C)C(=O)CCCNC(=O)C(c1cccc(F)c1)N(C)C` (stereo unspecified): the cytotoxicity at 10 µM is -25.3%.

As for `Cc1ccc(C(=O)N2CCC3(CCC(=O)N(CC(N)=O)C3)CC2)c(O)c1`, the cytotoxicity at 10 µM was -11.5%.

`CC(C)Cc1noc(CN(C)C(=O)C2COc3ccccc3C2)n1` (stereo unspecified): the cytotoxicity at 10 µM is -9.12%.

As to `C=Cc1ccc(C(=O)N2CCCC(Nc3ccc(F)cc3)C2)cc1` (stereo unspecified), the cytotoxicity at 10 µM was -22.1%.

With `Cc1noc(C)c1C1CCCN1C(=O)CN1CC2(CCNCC2)OC1=O` (stereo unspecified), the cytotoxicity at 10 µM was -5.24%.

Turning to `C[C@H](O)CNC(=O)c1cnc(-c2ccccc2)nc1O`, the cytotoxicity at 10 µM is -17.8%.

Take `CSc1ncc(Cl)c(C(=O)NC(Cc2ccccc2)C(=O)O)n1` (stereo unspecified): the cytotoxicity at 10 µM was -17.3%.

Consider `CS(=O)(=O)N1CCCC(C(=O)Nc2cnn(Cc3ccc(Cl)cc3)c2)C1` (stereo unspecified), for which the cytotoxicity at 10 µM is -6.5%.

Consider `O=C(CN1CCC(c2ccccc2)C1)NC(=O)NCC(F)(F)F` (stereo unspecified), for which the cytotoxicity at 10 µM is -12.1%.

`Cc1ncc(CN(C)CCO)c2cc(C(=O)c3ccc(Br)cc3)oc12`: the cytotoxicity at 10 µM is -0.227%.

For `COc1ccc(Cn2c(C3CCNCC3)cc3cccnc32)cc1`, the cytotoxicity at 10 µM was -4.45%.

As for `COCC1COCCC12CCN(S(=O)(=O)c1cccnc1)CC2` (stereo unspecified), the cytotoxicity at 10 µM amounted to 6.62%.

As to `COCC1CN(Cc2ccc(C)o2)Cc2cnn(CC3CCOCC3)c21` (stereo unspecified), the cytotoxicity at 10 µM is 1.87%.

As to `COCCNC(=O)C[C@@H]1COC[C@H]2CN(CC3CCOCC3)C[C@@H]12`, the cytotoxicity at 10 µM is -92.9%.

As to `COCCN1CC[C@@H]2CN(Cc3cccnc3OC)C[C@@H]2C1`, the cytotoxicity at 10 µM was determined as 13.6%.

For the compound `O=C1C[C@@H]2CC[C@H](CN1)N2C(=O)CCc1ccsc1`, the cytotoxicity at 10 µM was -6.06%.
